# Screening data from PubChem BioAssay.
# Many of the other results were omitted from the sample, so hits are more common in it than they were.
# A1 apoptosis 2 = A1 inhibitors via caspase activation, primary screen, cell-based, luminescence, HTS, two replicates. MEF A1-2A-BIM cells, caspase-Glo luminescence, 3 h; percent of clofoctol response, DMSO zero. caspase activation, % (test concentration not listed). 24,000 tested, under 10 active; in the data active means caspase activation above about 5.9%
#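 system = A1-2A-BIM-expressing MEF cells | quantity = 2500 MEF cells/well | dosing = 50 nL compound per well, pinned | schedule = overnight cell settling, then 3 h compound exposure, 37 °C | signal = luminescence from DEVD-luciferin Caspase-Glo reagent, 1:1 in 50 mM HEPES, 1 h RT | read-out = Caspase-3/7 activation, seen as rise in luminescence signal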
# INS-1E ATP HTS = protection of INS-1E cells from cytokine death, primary screen, ATP luminescence, single point; INS-1E cytokine-induced death, 48 h; normalised: neutral wells 0, positive control 100; protection from cytokine-induced ATP loss, % at 10 µM; 20,000 compounds, 0.1% hits; AID 488910, 2010;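 active means mean replicate protection from cytokine-induced ATP loss at least 50% and at least 75% of replicates each reaching 50%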
#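 Assay system – rat INS-1E insulinoma cell line · Quantity – 8000 cells per well · Buffer or medium – RPMI without phenol red, 5% FBS · Schedule – 48 h co-treatment, 10 min post-lysis read · Technique – luminescent ATP assay (CellTiter-Glo)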
# T cruzi intra = inhibitors of intracellular Trypanosoma cruzi, primary screen, cell-based, plate reader, single point, set 2. intracellular Trypanosoma cruzi in host cells. activity score (inhibition), % at 5.01 µM. 22,000 compounds, 4.9% hits. AID 651903, 2012; in the data active means activity score above about 55%;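 further: parasites and compound incubated about four days before reading; 0% = median of neutral control wells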
# Starred values were filed as active, the others as inactive; . = not tested or not shown.
SMILES,A1 apoptosis 2,INS-1E ATP HTS,T cruzi intra
COC(=O)[C@@]1(Cc2ccccc2N=[N+]=[N-])COC(c2ccc(OCCCO)cc2)=N1,-3.1,.,.
CC(C)NC(=O)[C@@]1(C)c2ccccc2C(=O)N(Cc2ccccc2)[C@H]1c1ccc(CO)cc1,-0.2,.,.
C[C@H](CO)N1C[C@H](C)[C@H](CN(C)C(=O)Nc2ccc(F)cc2)Oc2ccc(NC(=O)CCCCCC(=O)Nc3ccccc3N)cc2CC1=O,.,2.5,-38.9
C[C@@H]1CN([C@@H](C)CO)C(=O)Cc2cc(N(C)C)ccc2O[C@H]1CN(C)Cc1ccc(C(=O)Nc2ccccc2N)cc1,-0.2,.,.
Cc1noc(C)c1S(=O)(=O)Nc1cccc2c1O[C@H](CN(C)Cc1ccc(C(=O)Nc3ccccc3N)cc1)[C@H](C)CN([C@H](C)CO)C2=O,.,-13.5,60.1*
C[C@H]1CN([C@@H](C)CO)C(=O)c2cccc(NS(=O)(=O)c3ccc(F)cc3)c2O[C@H]1CN(C)Cc1ccc(C(=O)Nc2ccccc2N)cc1,0.1,-17.8,60.4*
C[C@@H]1CN([C@@H](C)CO)C(=O)c2cccc(NC(=O)c3ccncc3)c2O[C@H]1CN(C)C(=O)Nc1cccc2ccccc12,0.3,11.9,9.4
C[C@@H]1CN([C@@H](C)CO)C(=O)Cc2cc(NC(=O)Nc3ccc4c(c3)OCO4)ccc2O[C@@H]1CN(C)C(=O)Nc1ccc(C(F)(F)F)cc1,.,-10.1,7.2
C[C@H](CO)N1C[C@H](C)[C@@H](CN(C)S(=O)(=O)c2ccc(-c3ccccc3)cc2)OCc2cnnn2CCCC1=O,0.7,.,79.5*
C[C@@H]1CN([C@@H](C)CO)C(=O)CCCn2nncc2CO[C@H]1CN(C)Cc1ccc(-c2ccccc2)cc1,.,.,22.0
C[C@H]1CN([C@@H](C)CO)C(=O)c2cccc(NC(=O)Nc3ccc4c(c3)OCO4)c2O[C@H]1CN(C)Cc1ccc(C(F)(F)F)cc1,0.3,-10.7,25.9
COc1ccc(NC(=O)N(C)C[C@@H]2Oc3ncc(-c4ccc(OC)cc4)cc3C(=O)N([C@H](C)CO)C[C@@H]2C)cc1,.,.,28.8
C[C@H](CO)N1C[C@H](C)[C@H](CN(C)Cc2ccccc2)Oc2ccc(NC(=O)Nc3cccc4ccccc34)cc2CC1=O,.,-10.5,40.1
C[C@H](CO)N1C[C@H](C)[C@H](CN(C)S(=O)(=O)c2cccc(F)c2)Oc2ncc(C#Cc3ccc(C(F)(F)F)cc3)cc2C1=O,0.0,.,85.2*
C[C@H](CO)N1C[C@H](C)[C@@H](CN(C)Cc2ccc(-c3ccccc3)cc2)Oc2ccc(NS(=O)(=O)c3ccc(Cl)cc3)cc2C1=O,.,-16.0,21.7
C[C@H](CO)N1C[C@H](C)[C@H](CN(C)Cc2ccc(C(F)(F)F)cc2)Oc2c(NC(=O)c3nc4ccccc4s3)cccc2C1=O,-0.8,-78.6,66.7*
COc1ccc(NC(=O)N(C)C[C@H]2Oc3ccc(NC(=O)Nc4c(C)noc4C)cc3CC(=O)N([C@@H](C)CO)C[C@H]2C)cc1,.,12.2,-11.1
C[C@H](CO)N1C[C@H](C)[C@H](CN(C)S(=O)(=O)c2ccc(F)cc2)Oc2ncc(C#Cc3ccccc3)cc2C1=O,.,.,61.8*
C[C@@H]1CN([C@H](C)CO)C(=O)c2cccc(NC(=O)Nc3ccc(C(F)(F)F)cc3)c2O[C@@H]1CN(C)C(=O)Nc1ccc(C(F)(F)F)cc1,-0.4,-111.6,74.7*
COc1ccc(CN(C)C[C@@H]2Oc3ccc(NS(=O)(=O)c4ccc(Cl)cc4)cc3CC(=O)N([C@@H](C)CO)C[C@@H]2C)cc1,-0.4,1.7,3.4
Cc1ccc(S(=O)(=O)N(C)C[C@@H]2Oc3ncc(C#CCN(C)C)cc3C(=O)N([C@H](C)CO)C[C@@H]2C)cc1,.,.,23.2
C[C@@H]1CCCCO[C@@H](CN(C)Cc2ccc(Cl)c(Cl)c2)[C@@H](C)CN([C@H](C)CO)C(=O)c2cc(NC(=O)Nc3ccc(F)cc3)ccc2O1,.,-13.8,67.1*
C[C@H]1CN([C@@H](C)CO)C(=O)Cc2cc(NC(=O)Nc3ccccc3)ccc2O[C@H]1CN(C)Cc1ccc(C(=O)Nc2ccccc2N)cc1,-0.4,11.7,69.3*
